Source: ChEMBL document CHEMBL1132584, “5-Alkyl-2-(alkylthio)-6-(2,6-dihalophenylmethyl)-3, 4-dihydropyrimidin-4(3H)-ones: novel potent and selective dihydro-alkoxy-benzyl-oxopyrimidine derivatives” (J Med Chem, 1999)

Legend:
MT4 [1] = assay: Selectivity index measured as the ratio of CC50 / EC50.; format: functional
In short: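 Selectivity index: CC50 in mock-infected MT-4 cells divided by EC50 against HIV-1 IIIB cytopathicity in MT-4 cells, both from MTT read-out after 4-day culture.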

[2] = target: Human immunodeficiency virus type 1 reverse transcriptase (Human immunodeficiency virus 1, UniProt Q72547); assay: Concentration required to inhibit the HIV-1 reverse transcriptase activity by 50%.
In short: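 Purified recombinant HIV-1 RT, RNA-dependent polymerase activity. Substrate: [³H]dGTP, […] (1 Ci/mmol). Reaction 30 min at 37 °C, then acid-insoluble radioactivity counted on glass-fibre filters.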

MT4 [3] = assay: Cytotoxicity against mock-infected MT-4 cells.; format: functional; conditions: Homo sapiens
In short: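 Mock-infected MT-4 cells (1×10^4/well) incubated 4 days at 37 °C alongside the antiviral assay with serial compound dilutions (from 200 mM DMSO stock); viability read by MTT; CC50 is the dose lowering viability of mock-infected cells by 50%; means of at least two separate experiments.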

MT4 [4] = assay: Concentration required to achieve 50% protection of MT-4 cells from HIV-1-induced cytopathogenicity.; format: functional, cell-based; conditions: Homo sapiens
In short: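 MT-4 cells (1×10^4/well) exposed to test compound dilutions (DMSO stock 200 mM, diluted in medium), then infected with HIV-1 IIIB at 100 CCID50/well; 4-day incubation at 37 °C; viable cells counted by MTT; EC50 is the dose giving 50% protection from virus-induced cytopathicity; means of at least two separate experiments.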

| Structure (SMILES) | Selectivity index (MT4 [1]) [SI] | IC50 [2] [nM] | CC50 (MT4 [3]) [nM] | EC50 (MT4 [4]) [nM] |
| --- | --- | --- | --- | --- |
| Cc1c(Cc2c(F)cccc2F)nc(SC2CCCC2)[nH]c1=O | >2500 | 80 | > 200000 | 80 |
| O=c1cc(Cc2c(F)cccc2F)nc(SC2CCCC2)[nH]1 | >2500 | 80 | > 200000 | 80 |
| CCC(C)Sc1nc(O)c(C)c(Cc2ccc(F)cc2)n1 (stereo unspecified) | 9.5 | 13000 | 105000 | 11000 |
| CCC(C)Sc1nc(O)cc(Cc2ccc([N+](=O)[O-])cc2)n1 (stereo unspecified) | 101 | 1200 | 151000 | 1500 |
| CCC(C)Sc1nc(O)c(C)c(Cc2ccc([N+](=O)[O-])cc2)n1 (stereo unspecified) | >100 | 1800 | > 200000 | 2000 |
| CCC(C)Sc1nc(O)cc(Cc2ccc(Cl)cc2)n1 (stereo unspecified) | 24 | 4800 | 120000 | 5000 |
| CCCCSc1nc(O)cc(Cc2c(F)cccc2F)n1 | 900 | 200 | 162000 | 180 |
| Cc1c(O)nc(SC(C)C)nc1Cc1c(Cl)cccc1Cl | >154 | 1150 | > 200000 | 1300 |
| CCC(C)Sc1nc(O)c(C)c(Cc2cccc(Cl)c2)n1 (stereo unspecified) | >208 | 900 | > 200000 | 960 |
| CCC(C)Sc1nc(O)cc(Cc2cccc(F)c2)n1 (stereo unspecified) | >286 | 600 | > 200000 | 700 |
| Cc1c(O)nc(SC2CCCCC2)nc1Cc1c(Cl)cccc1Cl | >9 | 4900 | > 200000 | 22000 |
| CCC(C)Sc1nc(O)c(C)c(Cc2ccc(Cl)cc2)n1 (stereo unspecified) | >20 | 8500 | > 200000 | 9500 |
| CCC(C)Sc1nc(O)cc(Cc2ccccc2[N+](=O)[O-])n1 (stereo unspecified) | >800 | 300 | > 200000 | 250 |
| CC(C)CSc1nc(O)cc(Cc2c(F)cccc2F)n1 | 1300 | 200 | 182000 | 140 |
| CCC(C)Sc1nc(O)c(C)c(Cc2ccccc2F)n1 (stereo unspecified) | 341 | 410 | 140000 | 410 |
| Oc1cc(Cc2c(Cl)cccc2Cl)nc(SC2CCCCC2)n1 | >333 | 400 | > 200000 | 600 |
| CCC(C)Sc1nc(O)c(C)c(Cc2cccc([N+](=O)[O-])c2)n1 (stereo unspecified) | >571 | 400 | > 200000 | 350 |
| Cc1c(O)nc(SCC(C)C)nc1Cc1c(Cl)cccc1Cl | >166 | 1100 | > 200000 | 1200 |
| CCC(C)Sc1nc(O)cc(Cc2ccc(F)cc2)n1 (stereo unspecified) | 23 | 7400 | > 200000 | 8700 |
| CCC(C)Sc1nc(O)cc(Cc2cccc(Cl)c2)n1 (stereo unspecified) | 58 | 1900 | 116000 | 2000 |
| Cc1c(Cc2c(F)cccc2F)nc(SC(C)C)[nH]c1=O | >4000 | 50 | > 200000 | 50 |
| CCC(C)Sc1nc(O)c(C)c(Cc2c(F)cccc2F)n1 (stereo unspecified) | >4000 | 50 | > 200000 | 50 |
| CCC(C)Sc1nc(O)cc(Cc2c(F)cccc2F)n1 (stereo unspecified) | >5000 | 50 | > 200000 | 40 |
| CC(C)Sc1nc(Cc2c(F)cccc2F)cc(=O)[nH]1 | >4000 | 50 | > 200000 | 50 |
| CCOCn1c(Cc2ccccc2)c(C(C)C)c(=O)[nH]c1=O [EMIVIRINE] | 6666 | 40 | 200000 | 30 |
| Cc1ccnc2c1NC(=O)c1cccnc1N2C1CC1 [NEVIRAPINE] |  |  | > 200000 |  |
